Results reported in ChEMBL document CHEMBL4602716, “Development of Selective Histone Deacetylase 6 (HDAC6) Degraders Recruiting Von Hippel-Lindau (VHL) E3 Ubiquitin Ligase” (ACS Med Chem Lett, 2020).
Activity calls are given as the source filed them. The calls are words filed in the database; no cut-off is given here.

Assays:
Format in all cases: cell-based
[1] = molecular target: T1, von Hippel-Lindau disease tumor suppressor/Protein deacetylase HDAC6 (Homo sapiens, UniProt Q9UBN7+P40337); experiment: Protac activity at VHL/HDAC6 in human MM1S cells assessed as HDAC6 degradation at 100 nM measured after 6 hrs by ELISA
In short: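 Linker-length screen. MM1S cells were treated with degraders at 100 nM for 6 h, and HDAC6 protein level was quantified by in-cell ELISA.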
Target sequence in this assay (P40337 whole entry, looked up): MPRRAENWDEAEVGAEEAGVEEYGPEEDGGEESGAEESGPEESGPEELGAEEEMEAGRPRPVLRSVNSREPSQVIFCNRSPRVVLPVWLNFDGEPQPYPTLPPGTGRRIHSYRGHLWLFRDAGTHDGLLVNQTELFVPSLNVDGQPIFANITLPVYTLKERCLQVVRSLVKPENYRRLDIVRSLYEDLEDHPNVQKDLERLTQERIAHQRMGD
Target sequence in this assay (Q9UBN7 whole entry, looked up): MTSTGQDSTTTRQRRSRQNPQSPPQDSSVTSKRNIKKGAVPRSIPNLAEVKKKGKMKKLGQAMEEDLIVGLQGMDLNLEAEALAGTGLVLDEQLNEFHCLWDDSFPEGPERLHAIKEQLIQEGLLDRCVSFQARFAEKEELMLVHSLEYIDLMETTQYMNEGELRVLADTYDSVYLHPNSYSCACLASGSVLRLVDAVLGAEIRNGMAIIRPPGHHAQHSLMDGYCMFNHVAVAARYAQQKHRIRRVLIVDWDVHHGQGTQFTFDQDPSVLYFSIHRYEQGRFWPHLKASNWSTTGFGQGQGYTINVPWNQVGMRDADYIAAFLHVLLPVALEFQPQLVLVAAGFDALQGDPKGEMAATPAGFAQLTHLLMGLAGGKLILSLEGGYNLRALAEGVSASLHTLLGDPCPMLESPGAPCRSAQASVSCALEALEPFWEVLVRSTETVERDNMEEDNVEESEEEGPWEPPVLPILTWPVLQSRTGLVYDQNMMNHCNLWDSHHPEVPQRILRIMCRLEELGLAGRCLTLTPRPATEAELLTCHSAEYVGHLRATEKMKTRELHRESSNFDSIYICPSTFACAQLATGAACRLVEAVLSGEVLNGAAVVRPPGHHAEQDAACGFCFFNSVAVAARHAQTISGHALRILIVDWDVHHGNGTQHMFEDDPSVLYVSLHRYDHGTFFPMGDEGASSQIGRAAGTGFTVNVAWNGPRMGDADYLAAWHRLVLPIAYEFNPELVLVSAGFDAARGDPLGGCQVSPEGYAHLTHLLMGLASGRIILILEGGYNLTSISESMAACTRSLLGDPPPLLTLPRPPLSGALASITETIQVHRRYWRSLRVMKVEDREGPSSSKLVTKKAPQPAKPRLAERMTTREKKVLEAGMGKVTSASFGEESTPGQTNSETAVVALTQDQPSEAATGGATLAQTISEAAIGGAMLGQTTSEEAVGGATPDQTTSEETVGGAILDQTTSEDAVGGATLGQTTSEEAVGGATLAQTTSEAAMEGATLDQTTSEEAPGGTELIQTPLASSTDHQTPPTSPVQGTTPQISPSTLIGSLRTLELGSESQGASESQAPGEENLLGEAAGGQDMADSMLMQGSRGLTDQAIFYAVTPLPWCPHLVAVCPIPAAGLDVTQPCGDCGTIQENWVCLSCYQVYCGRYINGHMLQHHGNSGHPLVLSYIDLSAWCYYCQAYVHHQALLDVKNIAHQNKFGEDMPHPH

[2] = molecular target: T1, von Hippel-Lindau disease tumor suppressor/Protein deacetylase HDAC6; experiment: Protac activity at VHL/HDAC6 in human MM1S cells assessed as HDAC6 degradation at 100 nM measured after 6 hrs by Western blot analysis
In short: (§1)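 MM1S cells were treated with degraders at 100 nM for 6 h. Lysates were analysed by Western blot for HDAC6 and acetylated tubulin.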
Target sequence in this assay (P40337 whole entry, looked up): as the sequence (P40337 whole entry, looked up) above
Target sequence in this assay (Q9UBN7 whole entry, looked up): as the sequence (Q9UBN7 whole entry, looked up) above

[3] = molecular target: T1, von Hippel-Lindau disease tumor suppressor/Protein deacetylase HDAC6; experiment: Protac activity at VHL/HDAC6 in human MM1S cells measured after 6 hrs by ELISA
In short: (§2)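 MM1S multiple myeloma cells exposed to degraders for 6 h. HDAC6 protein level was read by in-cell ELISA; dose-response ran from 1 nM to 3 μM. DC50 and Dmax were derived from the dose-response curve.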
Target sequence in this assay (Q9UBN7 whole entry): as the sequence (Q9UBN7 whole entry, looked up) above
Target sequence in this assay (P40337 whole entry): as the sequence (P40337 whole entry, looked up) above

[4] = molecular target: T1, von Hippel-Lindau disease tumor suppressor/Protein deacetylase HDAC6; experiment: Protac activity at VHL/HDAC6 in human MM1S cells measured after 6 hrs by ELISA relative to control; in short: as §2
Target sequence in this assay (P40337 whole entry, looked up): as above
Target sequence in this assay (Q9UBN7 whole entry, looked up): as the sequence (Q9UBN7 whole entry, looked up) above

[5] = molecular target: T1, von Hippel-Lindau disease tumor suppressor/Protein deacetylase HDAC6; experiment: Protac activity at VHL/HDAC6 in human MM1S cells assessed as increase in tubulin acetylation at 100 nM measured after 6 hrs by Western blot analysis; in short: as §1
Target sequence in this assay (P40337 whole entry, looked up): as the sequence (P40337 whole entry, looked up) above
Target sequence in this assay (Q9UBN7 whole entry, looked up): as the sequence (Q9UBN7 whole entry, looked up) above

[6] = molecular target: T2, Protein cereblon/Protein deacetylase HDAC6 (Homo sapiens, UniProt Q9UBN7+Q96SW2); experiment: Protac activity at CRBN/HDAC6 in human MM1S cells assessed as increase in tubulin acetylation at 300 nM to 1 microM after 6 hrs by Western blot analysis
Target sequence in this assay (Q96SW2 whole entry, looked up): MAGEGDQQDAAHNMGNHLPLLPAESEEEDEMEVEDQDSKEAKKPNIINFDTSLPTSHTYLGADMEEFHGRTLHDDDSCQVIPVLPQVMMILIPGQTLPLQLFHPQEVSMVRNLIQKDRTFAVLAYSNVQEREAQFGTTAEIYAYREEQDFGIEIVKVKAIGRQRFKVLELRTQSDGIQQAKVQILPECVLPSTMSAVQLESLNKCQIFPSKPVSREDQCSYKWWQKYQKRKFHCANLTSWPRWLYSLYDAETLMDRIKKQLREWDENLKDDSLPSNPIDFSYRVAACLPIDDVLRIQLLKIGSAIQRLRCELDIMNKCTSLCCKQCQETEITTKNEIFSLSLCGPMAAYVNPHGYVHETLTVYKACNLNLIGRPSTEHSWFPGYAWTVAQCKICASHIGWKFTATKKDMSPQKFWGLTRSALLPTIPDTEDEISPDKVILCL
Target sequence in this assay (Q9UBN7 whole entry, looked up): as the sequence (Q9UBN7 whole entry, looked up) above

[7] = molecular target: T2, Protein cereblon/Protein deacetylase HDAC6; experiment: Protac activity at CRBN/HDAC6 in human MM1S cells measured after 6 hrs by ELISA relative to control; in short: as §2
Target sequence in this assay (Q96SW2 whole entry, looked up): as the sequence (Q96SW2 whole entry, looked up) above
Target sequence in this assay (Q9UBN7 whole entry, looked up): as the sequence (Q9UBN7 whole entry, looked up) above

[8] = molecular target: T2, Protein cereblon/Protein deacetylase HDAC6; experiment: Protac activity at CRBN/HDAC6 in human MM1S cells assessed as reduction in protein level at 100 nM after 4 hrs by Western blot analysis
Target sequence in this assay (Q96SW2 whole entry, looked up): as the sequence (Q96SW2 whole entry, looked up) above
Target sequence in this assay (Q9UBN7 whole entry, looked up): as the sequence (Q9UBN7 whole entry, looked up) above

[9] = molecular target: Protein cereblon/Protein deacetylase HDAC6 (Mus musculus) (UniProt Q9Z2V5+Q8C7D2); experiment: Protac activity at CRBN/HDAC6 in mouse 4935 cells assessed as HDAC6 degradation after 6 hrs by relative to control
In short: (§3)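 Mouse 4935 cells were treated with degrader for 6 h, and HDAC6 level was measured by in-cell ELISA.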

[10] = molecular target: T2, Protein cereblon/Protein deacetylase HDAC6; experiment: Protac activity at CRBN/HDAC6 in human MM1S cells assessed as reduction in protein level at 100 nM after 30 mins by Western blot analysis
Target sequence in this assay (Q96SW2 whole entry, looked up): as the sequence (Q96SW2 whole entry, looked up) above
Target sequence in this assay (Q9UBN7 whole entry, looked up): as the sequence (Q9UBN7 whole entry, looked up) above

[11] = molecular target: T3, Protein cereblon/Protein deacetylase HDAC6 (Mus musculus, UniProt Q9Z2V5+Q8C7D2); experiment: Protac activity at CRBN/HDAC6 in mouse 4935 cells assessed as HDAC6 degradation after 6 hrs by ELISA; in short: as §3
T3 sequence (Q9Z2V5 whole entry): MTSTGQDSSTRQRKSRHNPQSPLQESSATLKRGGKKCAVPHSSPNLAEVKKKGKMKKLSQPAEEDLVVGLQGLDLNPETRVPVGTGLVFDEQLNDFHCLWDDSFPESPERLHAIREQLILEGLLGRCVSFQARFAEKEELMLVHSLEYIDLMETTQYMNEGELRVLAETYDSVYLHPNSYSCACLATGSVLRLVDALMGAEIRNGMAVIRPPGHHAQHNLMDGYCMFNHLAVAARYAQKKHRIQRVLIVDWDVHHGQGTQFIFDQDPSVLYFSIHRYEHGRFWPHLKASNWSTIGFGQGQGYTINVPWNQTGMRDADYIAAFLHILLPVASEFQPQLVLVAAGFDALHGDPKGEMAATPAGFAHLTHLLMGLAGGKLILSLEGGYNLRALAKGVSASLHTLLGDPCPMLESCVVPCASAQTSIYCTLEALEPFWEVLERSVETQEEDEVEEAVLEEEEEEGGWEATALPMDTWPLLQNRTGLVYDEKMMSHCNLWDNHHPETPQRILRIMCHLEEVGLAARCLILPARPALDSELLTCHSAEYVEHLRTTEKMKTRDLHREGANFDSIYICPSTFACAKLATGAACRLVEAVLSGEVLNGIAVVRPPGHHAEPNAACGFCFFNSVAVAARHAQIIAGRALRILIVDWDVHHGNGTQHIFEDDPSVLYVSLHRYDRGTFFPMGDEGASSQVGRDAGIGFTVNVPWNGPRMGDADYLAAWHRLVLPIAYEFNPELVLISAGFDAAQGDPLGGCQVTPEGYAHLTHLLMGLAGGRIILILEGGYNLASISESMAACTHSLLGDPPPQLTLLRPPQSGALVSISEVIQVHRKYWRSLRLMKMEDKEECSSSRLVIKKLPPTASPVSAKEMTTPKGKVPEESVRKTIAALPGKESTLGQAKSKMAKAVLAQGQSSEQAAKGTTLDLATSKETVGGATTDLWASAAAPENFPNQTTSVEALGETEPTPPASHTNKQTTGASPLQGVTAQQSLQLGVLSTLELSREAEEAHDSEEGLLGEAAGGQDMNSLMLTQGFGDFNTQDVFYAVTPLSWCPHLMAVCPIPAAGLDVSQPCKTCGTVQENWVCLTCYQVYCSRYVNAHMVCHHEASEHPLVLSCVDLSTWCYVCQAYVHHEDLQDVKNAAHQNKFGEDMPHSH
T3 sequence (Q8C7D2 whole entry): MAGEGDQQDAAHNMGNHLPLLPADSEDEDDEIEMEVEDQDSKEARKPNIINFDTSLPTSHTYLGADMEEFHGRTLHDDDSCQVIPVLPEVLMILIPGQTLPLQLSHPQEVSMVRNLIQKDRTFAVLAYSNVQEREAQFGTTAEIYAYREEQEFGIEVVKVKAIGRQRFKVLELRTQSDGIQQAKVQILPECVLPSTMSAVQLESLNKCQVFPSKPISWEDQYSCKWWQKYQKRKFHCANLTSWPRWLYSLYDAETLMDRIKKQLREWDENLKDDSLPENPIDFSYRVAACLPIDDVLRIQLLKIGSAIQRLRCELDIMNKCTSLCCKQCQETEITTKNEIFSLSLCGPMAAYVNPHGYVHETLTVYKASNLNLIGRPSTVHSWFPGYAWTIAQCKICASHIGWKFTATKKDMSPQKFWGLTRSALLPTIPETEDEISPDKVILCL

[12] = molecular target: T3, Protein cereblon/Protein deacetylase HDAC6; experiment: Protac activity at CRBN/HDAC6 in mouse 4935 cells assessed as HDAC6 degradation after 6 hrs by Western blot analysis
In short: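 Mouse 4935 cells were treated with degraders for 6 h, then analysed by Western blot for HDAC6 and acetylated tubulin.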

[13] = molecular target: T2, Protein cereblon/Protein deacetylase HDAC6; experiment: Protac activity at CRBN/HDAC6 in human MM1S cells measured after 6 hrs by ELISA; in short: as §2
Target sequence in this assay (Q9UBN7 whole entry): as the sequence (Q9UBN7 whole entry, looked up) above
Target sequence in this assay (Q96SW2 whole entry): as the sequence (Q96SW2 whole entry, looked up) above

Compound | Activity [1] | Activity [2] | other results
CCCCN(Cc1ccc(C(=O)NO)cc1)C(=O)Nc1ccc(OCCn2cc(CCCCC(=O)N[C@H](C(=O)N3C[C@H](O)C[C@H]3C(=O)NCc3ccc(-c4scnc4C)cc3)C(C)(C)C)nn2)cc1 | Active |  | 
CCCCN(Cc1ccc(C(=O)NO)cc1)C(=O)Nc1ccc(OCCCCCCCn2cc(CCCCC(=O)N[C@H](C(=O)N3C[C@H](O)C[C@H]3C(=O)NCc3ccc(-c4scnc4C)cc3)C(C)(C)C)nn2)cc1 | Active |  | 
CCCCN(Cc1ccc(C(=O)NO)cc1)C(=O)Nc1ccc(OCCCCn2cc(CCCCC(=O)N[C@H](C(=O)N3C[C@H](O)C[C@H]3C(=O)NCc3ccc(-c4scnc4C)cc3)C(C)(C)C)nn2)cc1 | Active |  | 
CCCCN(Cc1ccc(C(=O)NO)cc1)C(=O)Nc1ccc(OCCCn2cc(CCCCC(=O)N[C@H](C(=O)N3C[C@H](O)C[C@H]3C(=O)NCc3ccc(-c4scnc4C)cc3)C(C)(C)C)nn2)cc1 | Active |  | 
CCCCN(Cc1ccc(C(=O)NO)cc1)C(=O)Nc1ccc(OCCCCCCCCCCCCn2cc(CCCCC(=O)N[C@H](C(=O)N3C[C@H](O)C[C@H]3C(=O)NCc3ccc(-c4scnc4C)cc3)C(C)(C)C)nn2)cc1 | Active | Active | DC50 [3]: 11 nM; Emax [4]: 89%
CCCCN(Cc1ccc(C(=O)NO)cc1)C(=O)Nc1ccc(OCCCCCCCCCn2cc(CCCCC(=O)N[C@H](C(=O)N3C[C@H](O)C[C@H]3C(=O)NCc3ccc(-c4scnc4C)cc3)C(C)(C)C)nn2)cc1 | Active | Active | Activity [5]: Active
CCCCN(Cc1ccc(C(=O)NO)cc1)C(=O)Nc1ccc(OCCCCCn2cc(CNc3cccc4c3C(=O)N(C3CCC(=O)NC3=O)C4=O)nn2)cc1 (stereo unspecified) |  |  | Activity [6]: Active; Emax [7]: 86%; Activity [8]: Active; Emax [9]: 45%; Activity [10]: Active; DC50 [11]: 18 nM; DC50 [12]: 360 nM; DC50 [13]: 2.2 nM
CCCCN(Cc1ccc(C(=O)NO)cc1)C(=O)Nc1ccc(OCCCCCCCCCCn2cc(CCCCC(=O)N[C@H](C(=O)N3C[C@H](O)C[C@H]3C(=O)NCc3ccc(-c4scnc4C)cc3)C(C)(C)C)nn2)cc1 | Active | Active | Activity [5]: Active
CCCCN(Cc1ccc(C(=O)NO)cc1)C(=O)Nc1ccc(OCCCCCn2cc(CCCCC(=O)N[C@H](C(=O)N3C[C@H](O)C[C@H]3C(=O)NCc3ccc(-c4scnc4C)cc3)C(C)(C)C)nn2)cc1 | Active |  | 
CCCCN(Cc1ccc(C(=O)NO)cc1)C(=O)Nc1ccc(OCCCCCCn2cc(CCCCC(=O)N[C@H](C(=O)N3C[C@H](O)C[C@H]3C(=O)NCc3ccc(-c4scnc4C)cc3)C(C)(C)C)nn2)cc1 | Active |  | 
CCCCN(Cc1ccc(C(=O)NO)cc1)C(=O)Nc1ccc(OCCCCCCCCn2cc(CCCCC(=O)N[C@H](C(=O)N3C[C@H](O)C[C@H]3C(=O)NCc3ccc(-c4scnc4C)cc3)C(C)(C)C)nn2)cc1 | Active | Active | 
